Test results published in ChEMBL document CHEMBL5712071, “BET bromodomain protein inhibition is a therapeutic option for medulloblastoma” (Oncotarget, 2013).
Calls of active or inactive are those of the source. The rule behind the calls is not given here.

Tests used:
[1] = tested on: D341 cell line; experiment: Anti-proliferative activity against human D341 cells assessed as reduction in cell viability incubated for 120 hrs by MTT assay; format: functional, cell-based; conditions: D341, 120 h
In short: (§1)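 Cells seeded in triplicate at 2 × 10^3 per well and allowed to adhere for 24h. JQ1 was given as serial dilutions in full medium, 1nM-6µM, from a 10 mM DMSO stock. Viability was read by MTT at each time point and IC50 derived from dose-response curves. Culture media were RPMI 1640/10% FCS for HD-MB3 (plus 1% NEAA), ONS-76, Daoy and UW-228, and EMEM/10% FCS for D-283 and D-341.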

[2] = tested on: ONS-76; experiment: Induction of apoptosis in human ONS-76 cells assessed as increase in population of cells in sub-G1 phase at 500 nM incubated for 72 hrs by ELISA; format: functional, cell-based
In short: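 Cell death ELISA on ONS-76 or UW-228 cells seeded 2 × 10^3 per well in triplicate and allowed 24h to adhere. Treated with 500 nM JQ1 or DMSO for 72h, then apoptotic cell death measured by Cell Death Detection ELISA per kit protocol. Experiments repeated at least 3 times.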

[3] = biological target: Bromodomain-containing protein 4 (Homo sapiens) (UniProt O60885); conditions: UW228, dose 500.0 nM, time 24.0 hrs
[4] = tested on: HD-MB03; experiment: Induction of senescence in human HD-MB03 cells assessed as increase in population of cells in G1 phase at 500 nM incubated for 72 hrs by fluorometric SA-beta-gal activity assay; format: functional, cell-based
In short: (§2)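 Senescence read as fluorometric SA-β-gal activity. Cells seeded 2 × 10^3 per well in triplicate and allowed 24h to adhere, then exposed to 500 nM JQ1 or DMSO control for 72h. Assayed per kit protocol. Experiments repeated at least 3 times.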

[5] = biological target: Bromodomain-containing protein 4 (Homo sapiens) (UniProt O60885); conditions: D283 Med, dose 500.0 nM, time 72.0 hrs
[6] = biological target: Bromodomain-containing protein 4 (Homo sapiens) (UniProt O60885); conditions: HD-MB03, dose 500.0 nM, time 6-24 hrs
[7] = tested on: HD-MB03; experiment: Antitumor activity against human HD-MB03 cells xenografted in female athymic (nu/nu) mouse assessed as delay in time required for tumor growth to an average of 1000 mm3 at 50 mg/kg, ip for 28 days relative to untreated control; format: functional; conditions: time 28 day
In short: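 Female athymic nu/nu mice, 4 weeks old, received 2 × 10^7 HD-MB3 cells in Matrigel subcutaneously in the left flank. At 150–200 mm3 they were randomised, n=7 per group, to JQ1 50 mg/kg ip daily or vehicle for 28 days or until tumours exceeded 1000 mm3. Calipers were used, with volume = (breadth × length × height)/2. Time to 1000 mm3 was analysed by Kaplan-Meier.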

[8] = tested on: D283 Med; experiment: Induction of apoptosis in human D283 cells assessed as increase in population of cells in sub-G1 phase at 500 nM incubated for 72 hrs by ELISA; format: functional, cell-based
[9] = tested on: D283 Med; experiment: Induction of apoptosis in human D283 cells assessed as increase in population of cells in sub-G1 phase at 500 nM incubated for 72 hrs by flow cytometry; format: functional, cell-based
In short: (§3)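 Cells were cultured with 500 nM JQ1 or DMSO control, trypsinised and washed 3 times in PBS. DNA was stained with propidium iodide for 15 min and DNA content analysed by flow cytometry to give G1 and sub-G1 fractions.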

[10] = tested on: D341 cell line; experiment: Induction of apoptosis in human D341 cells assessed as increase in population of cells in G1 phase at 500 nM incubated for 72 hrs by flow cytometry; format: functional, cell-based; in short: as §3
[11] = biological target: Bromodomain-containing protein 4 (Homo sapiens) (UniProt O60885); conditions: Daoy, dose 500.0 nM, time 24.0 hrs
[12] = tested on: HD-MB03; experiment: Anti-proliferative activity against human HD-MB03 cells assessed as reduction in cell viability incubated for 48 hrs by MTT assay; format: functional, cell-based; conditions: HD-MB03, 48 h; in short: as §1
[13] = biological target: Bromodomain-containing protein 4 (Homo sapiens) (UniProt O60885); conditions: HD-MB03, dose 500.0 nM, time 72.0 hrs
[14] = tested on: ONS-76; experiment: Anti-proliferative activity against human ONS-76 cells assessed as reduction in cell viability incubated for 72 hrs by MTT assay; format: functional, cell-based; conditions: ONS-76, 72 h; in short: as §1
[15] = biological target: Bromodomain-containing protein 4 (Homo sapiens) (UniProt O60885); conditions: HD-MB03, dose 500.0 nM, time 72.0 hrs; remark: listed apart in the source
[16] = tested on: ONS-76; experiment: Induction of apoptosis in human ONS-76 cells assessed as increase in population of cells in sub-G1 phase at 500 nM incubated for 72 hrs by flow cytometry; format: functional, cell-based
In short: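 PI flow cytometry: cells seeded in triplicate, adhered 24h, then exposed to 500 nM JQ1 or DMSO control (methods give 48h culture, legend gives 72h). Harvested by trypsin, washed 3 times in PBS, stained with propidium iodide 15 min, DNA content read by flow cytometry. Sub-G1 fraction taken as apoptotic. Experiments repeated at least 3 times.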

[17] = tested on: ONS-76; experiment: Induction of apoptosis in human ONS-76 cells assessed as increase in population of cells in G1 phase at 500 nM incubated for 72 hrs by ELISA; format: functional, cell-based
[18] = tested on: HD-MB03; experiment: Induction of apoptosis in female athymic (nu/nu) mouse xenografted with human HD-MB03 cells as increase in expression of cleaved caspase 3 in tumor at 50 mg/kg, ip administered at 0, 12, 24 and 36 hrs over 2-day course by immunohistochemistry; format: functional, organism-based
In short: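 Nu/nu mice bearing subcutaneous HD-MB3 tumours received JQ1 50 mg/kg ip or DMSO at 0, 12, 24 and 36 h and were killed 4 h after the last dose, 3 tumours per group. Formalin-fixed 5µm sections underwent pH 6.0 antigen retrieval for 20 min at 100°C, then cleaved caspase 3 immunostaining (1:200) with quantification of positive cells.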

[19] = tested on: D283 Med; experiment: Antiproliferative activity against human D283 cells at 500 nM incubated for 72 hrs by BrdU ELISA method; format: functional, cell-based
In short: (§4)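 Cells seeded in triplicate at 2 × 10^3 per well with 24h adherence, then treated with 500 nM JQ1 or DMSO control for 72h. Proliferation was measured by BrdU incorporation ELISA. Experiments were run independently at least 3 times.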

[20] = tested on: Daoy; experiment: Antiproliferative activity against human Daoy cells at 500 nM incubated for 72 hrs by BrdU ELISA method; format: functional, cell-based; in short: as §4
[21] = tested on: Daoy; experiment: Anti-proliferative activity against human Daoy cells assessed as reduction in cell viability incubated for 48 hrs by MTT assay; format: functional, cell-based; in short: as §1
[22] = tested on: ONS-76; experiment: Anti-proliferative activity against human ONS-76 cells assessed as reduction in cell viability incubated for 96 hrs by MTT assay; format: functional, cell-based; conditions: ONS-76, 96 h; in short: as §1
[23] = tested on: HD-MB03; experiment: Anti-proliferative activity against human HD-MB03 cells assessed as reduction in cell viability incubated for 120 hrs by MTT assay; format: functional, cell-based; conditions: HD-MB03, 120 h; in short: as §1
[24] = tested on: Daoy; experiment: Induction of senescence in human Daoy cells assessed as increase in population of cells in G1 phase at 500 nM incubated for 72 hrs by fluorometric SA-beta-gal activity assay; format: functional, cell-based; in short: as §2
[25] = tested on: D283 Med; experiment: Anti-proliferative activity against human D283 cells assessed as reduction in cell viability incubated for 96 hrs by MTT assay; format: functional, cell-based; in short: as §1

SMILES: Cc1sc2c(c1C)C(c1ccc(Cl)cc1)=N[C@@H](CC(=O)OC(C)(C)C)c1nnc(C)n1-2
- IC50 [1]: 0.269 µM
- Activity [2]: Active
- inhibition [3]: Active
- Activity [4]: Active
- inhibition [5]: Active
- inhibition [6]: Active
- Time [7]: 8 days
- Activity [8]: Active
- Activity [9]: Active
- Activity [10]: Active
- inhibition [11]: Active
- IC50 [12]: 0.364 µM
- inhibition [13]: 10%
- IC50 [14]: 0.087 µM
- inhibition [15]: Active
- Activity [16]: Active
- Activity [17]: Active
- Activity [18]: Active
- Activity [19]: Active
- Activity [20]: Active
- IC50 [21]: > 1 µM
- IC50 [22]: 0.175 µM
- IC50 [23]: 0.153 µM
- Activity [24]: Active
- IC50 [25]: 0.256 µM
